Tests used:
D(2) dopamine receptor = D(2) dopamine receptor (Homo sapiens, UniProt P14416); experiment: In vitro binding affinity against recombinant human dopamine receptor D2L […]
Procedure, shortened: (§1)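 Affinities are Ki values (nM) at human D2L and human 5-HT2A receptors, reported as mean ± SEM of three independent experiments.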

[1] = target: 5-hydroxytryptamine receptor 2A (Homo sapiens, UniProt P28223); experiment: In vitro binding affinity against recombinant human 5-hydroxytryptamine 2A receptor […]; procedure, shortened: as §1
5-hydroxytryptamine receptor 2A, sequence (P28223 whole entry): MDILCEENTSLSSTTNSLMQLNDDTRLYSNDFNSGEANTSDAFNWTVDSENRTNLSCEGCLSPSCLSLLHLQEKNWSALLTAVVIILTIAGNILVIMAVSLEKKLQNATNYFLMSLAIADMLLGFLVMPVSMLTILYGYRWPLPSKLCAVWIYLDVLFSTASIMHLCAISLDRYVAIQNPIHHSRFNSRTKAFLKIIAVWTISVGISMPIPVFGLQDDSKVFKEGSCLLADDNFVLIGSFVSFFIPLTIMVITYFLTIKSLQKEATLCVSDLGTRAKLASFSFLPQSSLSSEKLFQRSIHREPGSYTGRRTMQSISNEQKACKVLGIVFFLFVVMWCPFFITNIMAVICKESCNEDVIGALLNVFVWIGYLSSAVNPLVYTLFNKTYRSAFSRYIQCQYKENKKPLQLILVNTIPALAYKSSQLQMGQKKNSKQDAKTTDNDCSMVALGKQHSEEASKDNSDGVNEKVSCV

D(2) dopamine receptor, sequence (P14416 whole entry): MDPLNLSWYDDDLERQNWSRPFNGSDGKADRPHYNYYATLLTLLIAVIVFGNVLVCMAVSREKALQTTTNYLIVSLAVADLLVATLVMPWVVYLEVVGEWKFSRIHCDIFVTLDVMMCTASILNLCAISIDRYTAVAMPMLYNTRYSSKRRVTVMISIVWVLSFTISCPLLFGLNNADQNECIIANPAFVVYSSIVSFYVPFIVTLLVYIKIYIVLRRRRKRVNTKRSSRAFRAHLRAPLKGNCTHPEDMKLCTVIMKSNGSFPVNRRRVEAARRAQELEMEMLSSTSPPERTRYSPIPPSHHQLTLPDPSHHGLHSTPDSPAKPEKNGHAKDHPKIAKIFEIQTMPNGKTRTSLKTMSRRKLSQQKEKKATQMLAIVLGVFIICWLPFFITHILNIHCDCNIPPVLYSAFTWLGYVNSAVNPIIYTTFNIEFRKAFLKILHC

CCN1CCN(c2cc(-c3ccc(F)cc3)c3c(n2)CC[C@@H](O)CCC3)CC1
Ki (D(2) dopamine receptor): 0.0119 µM | Ki [1]: 0.0179 µM

CCN1CCN(c2cc(-c3ccc(F)cc3)c3c(n2)CCC[C@@H](O)CC3)CC1
Ki (D(2) dopamine receptor): 0.0062 µM | Ki [1]: 0.0147 µM

CCN1CCN(c2cc(-c3ccc(F)cc3)c3c(n2)CC[C@H](O)CCC3)CC1
Ki (D(2) dopamine receptor): 0.0036 µM | Ki [1]: 0.00967 µM

CCN1CCN(c2cc(-c3ccc(F)cc3)c3c(n2)CCC[C@H](O)CC3)CC1
Ki (D(2) dopamine receptor): 0.0212 µM | Ki [1]: 0.0185 µM

CCN1CCN(c2cc(-c3ccc(F)cc3)c3c(n2)CCCCCC3)CC1 [BLONANSERIN]
Ki (D(2) dopamine receptor): 0.00014 µM | Ki [1]: 0.00081 µM
